Measurements as given in ChEMBL document CHEMBL3124793, “Discovery of spirofused piperazine and diazepane amides as selective histamine-3 antagonists with in vivo efficacy in a mouse model of cognition” (J Med Chem, 2014).
Active and inactive are the calls of the source.

What was measured:
Rattus norvegicus [1] = experiment: […] clearance in rat at 3.5 umol/kg, iv; assay type: ADME, organism-based; settings: in vivo
How it was run: (§1)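 IV dosing in male fasted rats, doses in μmol/kg; mean Vss, half-life and clearance derived; number of rats per compound reported.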

[2] = Half life in rat at 3.5 umol/kg, iv; assay type: ADME, organism-based; settings: in vivo; how it was run: as §1
[3] = Volume of distribution at steady state in rat at 3.5 umol/kg, iv; assay type: ADME, organism-based; settings: in vivo, read-out: Vdss
How it was run: (§2)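 Male fasted rats given a single IV dose. Volume of distribution taken as the mean from plasma sampling after the IV dose. Animals per compound: 1 to 7.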

[4] = Intrinsic clearance in rat liver microsomes; assay type: ADME; settings: read-out: CLH
[5] = Intrinsic clearance in human liver microsomes; assay type: ADME; settings: read-out: CLH
How it was run: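 Human liver microsomal clearance, expressed as μL/min/mg.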

[6] = Apparent permeability from apical to basolateral side in MDCK cells; assay type: ADME, cell-based, Canis lupus familiaris; settings: dog
How it was run: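 MDCK monolayers; A-to-B Papp in 1 × 10⁻⁶ cm/s; efflux taken as ratio of A-to-B Papp over B-to-A Papp.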

[7] = Percentage unbound in human plasma; assay type: ADME, cell-free
How it was run: (§3)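 Plasma protein binding in human or rat plasma, expressed as percent free.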

[8] = Equilibrium solubility of the compound at pH 7.4; assay type: physicochemical; settings: buffer
[9] = Octanol-water partition coefficient, log D of the compound by shake flask HPLC analysis; assay type: physicochemical
How it was run: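 logD between octanol and water by shake-flask with HPLC analysis.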

Histamine H3 receptor [10] = target: T1, Histamine H3 receptor (Homo sapiens, UniProt Q9Y5N1); experiment: Antagonist activity at human histamine H3 receptor long form expressed in CHOK1 cells assessed as inhibition of R-alpha-methylhistamine-induced [35S]GTPgammaS binding after 3 hrs by scintillation proximity assay; assay type: functional, cell-based, CHO-K1
How it was run: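 Membranes from CHO-K1 cells stably expressing human H3R long form (445 aa) incubated 3 h with test compound, 25 nM R-α-methylhistamine, 10 μM GDP, 0.2 nM [35S]GTPγS and WGA PVT SPA beads; bead-bound [35S]GTPγS counted by scintillation. Average of n > 2, standard error <20%.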

Rattus norvegicus [11] = experiment: […] clearance in rat at 2.1 umol/kg, iv; assay type: ADME, organism-based; settings: in vivo; how it was run: as §1
[12] = Half life in rat at 2.1 umol/kg, iv; assay type: ADME, organism-based; settings: in vivo; how it was run: as §1
[13] = Volume of distribution at steady state in rat at 2.1 umol/kg, iv; assay type: ADME, organism-based; settings: in vivo, read-out: Vdss; how it was run: as §1
Histamine H3 receptor [14] = target: T1, Histamine H3 receptor; experiment: Displacement of [3H]-N-alpha-methylhistamine from human histamine H3 receptor expressed in CHOK1 cells after 1.5 hrs by scintillation proximity assay; assay type: cell-based, CHO-K1
How it was run: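 Human H3R-CHO-K1 membranes incubated 1.5 h with test compound and [3H]-N-α-methylhistamine in SPA format; nonspecific binding defined with 10 μM imetit; bead-bound radioligand counted. Average of n > 2, standard error <50%.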

Rattus norvegicus [15] = experiment: […] clearance in rat at 2.4 umol/kg, iv; assay type: ADME, organism-based; settings: in vivo; how it was run: as §1
[16] = Half life in rat at 2.4 umol/kg, iv; assay type: ADME, organism-based; settings: in vivo; how it was run: as §1
[17] = Volume of distribution at steady state in rat at 2.4 umol/kg, iv; assay type: ADME, organism-based; settings: in vivo, read-out: Vdss; how it was run: as §1
[18] = target: Phosphodiesterase 4 (Homo sapiens) (UniProt P27815+Q08499+Q07343+Q08493); experiment: Activity at PDE4 (unknown origin) at 10 uM relative to control; assay type: protein assay
How it was run: (§4)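 Single-concentration binding at 10 μM against a panel of off-targets, run by an outside testing laboratory; activity judged against each assay's defined criteria.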

Homo sapiens [19] = species on record: Homo sapiens; experiment: Activity at GABA receptor (unknown origin) at 10 uM relative to control; how it was run: as §4
[20] = target: D(2) dopamine receptor (Homo sapiens) (UniProt P14416); experiment: Activity at dopamine D2 receptor (unknown origin) at 10 uM relative to control; how it was run: as §4
[21] = target: T2, Muscarinic acetylcholine receptor M2 (Homo sapiens) (UniProt P08172); experiment: Activity at muscarinic M2 receptor (unknown origin) at 10 uM relative to control; how it was run: as §4
T2 sequence (whole entry): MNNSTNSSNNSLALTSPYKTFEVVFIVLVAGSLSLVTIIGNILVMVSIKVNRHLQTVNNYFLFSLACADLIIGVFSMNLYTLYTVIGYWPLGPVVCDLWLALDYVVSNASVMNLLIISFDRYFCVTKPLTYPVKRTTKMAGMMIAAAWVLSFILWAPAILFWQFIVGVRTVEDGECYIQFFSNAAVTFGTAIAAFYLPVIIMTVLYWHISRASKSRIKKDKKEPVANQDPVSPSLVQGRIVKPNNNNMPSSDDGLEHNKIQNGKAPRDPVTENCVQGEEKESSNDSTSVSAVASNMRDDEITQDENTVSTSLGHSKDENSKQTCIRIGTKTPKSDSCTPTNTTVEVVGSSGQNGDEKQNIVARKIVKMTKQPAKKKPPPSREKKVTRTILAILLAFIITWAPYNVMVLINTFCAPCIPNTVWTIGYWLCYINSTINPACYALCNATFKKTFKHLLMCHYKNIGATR

[22] = target: Sodium-dependent noradrenaline transporter (Homo sapiens) (UniProt P23975); experiment: Activity at NET (unknown origin) at 10 uM relative to control; how it was run: as §4
Homo sapiens [23] = species on record: Homo sapiens; experiment: Activity at nicotinic acetylcholine receptor (unknown origin) at 10 uM relative to control; how it was run: as §4
[24] = target: T3, 5-hydroxytryptamine receptor 1A (Homo sapiens) (UniProt P08908); experiment: Activity at 5-HT1A receptor (unknown origin) at 10 uM relative to control; how it was run: as §4
T3 sequence (whole entry): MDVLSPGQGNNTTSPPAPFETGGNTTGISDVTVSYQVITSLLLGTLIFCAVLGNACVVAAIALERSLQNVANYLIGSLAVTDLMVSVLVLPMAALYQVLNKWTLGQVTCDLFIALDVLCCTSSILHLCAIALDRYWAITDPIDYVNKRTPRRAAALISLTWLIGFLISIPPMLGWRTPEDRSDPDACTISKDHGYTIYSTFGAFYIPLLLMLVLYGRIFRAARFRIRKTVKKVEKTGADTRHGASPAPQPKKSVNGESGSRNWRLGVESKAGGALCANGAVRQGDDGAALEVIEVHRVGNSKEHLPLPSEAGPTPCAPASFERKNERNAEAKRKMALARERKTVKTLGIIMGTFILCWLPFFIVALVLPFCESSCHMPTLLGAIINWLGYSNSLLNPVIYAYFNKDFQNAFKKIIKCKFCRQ

[25] = target: Adenosine receptor A2a (Homo sapiens) (UniProt P29274); experiment: Activity at adenosine A2a receptor (unknown origin) at 10 uM relative to control; how it was run: as §4
[26] = target: Histamine H4 receptor (Homo sapiens) (UniProt Q9H3N8); experiment: Activity at histamine H4 receptor (unknown origin) at 10 uM relative to control; how it was run: as §4
[27] = target: Histamine H1 receptor (Homo sapiens) (UniProt P35367); experiment: Activity at histamine H1 receptor (unknown origin) at 10 uM relative to control; how it was run: as §4
[28] = Drug recovery in Sprague-Dawley rat urine at 3 umol/kg, iv after 24 hrs; assay type: ADME, organism-based; settings: read-out: Drug recovery
[29] = Oral bioavailability in Sprague-Dawley rat 3 umol/kg; assay type: ADME, organism-based; settings: in vivo
[30] = Tmax in Sprague-Dawley rat 3 umol/kg, po; assay type: ADME, organism-based; settings: in vivo
[31] = Cmax in Sprague-Dawley rat 3 umol/kg, po; assay type: ADME, organism-based; set-up: dose 3 umol/kg, route oral; settings: in vivo
[32] = Drug uptake in Sprague-Dawley rat CSF at 3 umol/kg, iv after 1 hr; assay type: ADME, organism-based, Cerebrospinal fluid; settings: read-out: Drug uptake
How it was run: (§5)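 3 μmol/kg IV; plasma, brain and CSF sampled at 1 h, n = 4; brain not corrected for ~2–3% vascular contamination; nonspecific binding during CSF sampling not evaluated; mean with standard deviation.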

Brain = experiment: Drug uptake in Sprague-Dawley rat brain at 3 umol/kg, iv after 1 hr; assay type: ADME, organism-based; settings: in vivo; how it was run: as §5
[33] = Plasma concentration in Sprague-Dawley rat at 3 umol/kg, iv after 1 hr; assay type: ADME, organism-based; how it was run: as §5
[34] = Apparent half life in Sprague-Dawley rat; assay type: ADME, organism-based; settings: in vivo, read-out: t1/2(app) (converted)
[35] = Plasma clearance in Sprague-Dawley rat; assay type: ADME, organism-based; settings: read-out: AUC
Rattus norvegicus [36] = experiment: […] clearance in rat at 3 umol/kg, iv; assay type: ADME, organism-based; settings: in vivo; how it was run: as §1
[37] = Half life in rat at 3 umol/kg, iv; assay type: ADME, organism-based; settings: in vivo; how it was run: as §1
[38] = Volume of distribution at steady state in rat at 3 umol/kg, iv; assay type: ADME, organism-based; settings: in vivo, read-out: Vdss; how it was run: as §2
[39] = Induction of phospholipidosis in mouse I-13.35 cells by EthD-2 staining-based assay; assay type: cell-based
Salmonella typhimurium = experiment: Genotoxicity in Salmonella typhimurium by Ames test; assay type: toxicity, organism-based; settings: salmonella enterica subsp. enterica serovar typhimurium
Rattus norvegicus [40] = species on record: Rattus norvegicus; experiment: Inhibition of rat sigma-2 receptor at 10 uM relative to control
How it was run: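 Radioligand binding screen within a 144-receptor secondary pharmacology panel, run at a single 10 μM test concentration. The response is expressed as percent activity. Activity was judged against each assay's own defined criteria.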

[41] = target: Histamine H2 receptor (Homo sapiens) (UniProt P25021); experiment: Activity at histamine H2 receptor (unknown origin) at 10 uM relative to control; how it was run: as §4
[42] = Percentage unbound in rat plasma; assay type: ADME, cell-free; how it was run: as §3
Mus musculus = experiment: Cognitive enhancing effect in CF-1 mouse at 1 to 10 mg/kg, sc administered 60 mins prior to acquisition phase by novel object exploration test; assay type: functional, organism-based
How it was run: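 Male CF-1 mice given 1, 3 or 10 mg/kg s.c. 60 min before acquisition with two identical objects; one object then swapped for a novel one; mice re-tested 15 min later. Novel/familiar interaction ratio (50% = no preference) from manual scoring; mean ± SD; ANOVA with Newman–Keuls post hoc.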

T1 sequence (Q9Y5N1 whole entry): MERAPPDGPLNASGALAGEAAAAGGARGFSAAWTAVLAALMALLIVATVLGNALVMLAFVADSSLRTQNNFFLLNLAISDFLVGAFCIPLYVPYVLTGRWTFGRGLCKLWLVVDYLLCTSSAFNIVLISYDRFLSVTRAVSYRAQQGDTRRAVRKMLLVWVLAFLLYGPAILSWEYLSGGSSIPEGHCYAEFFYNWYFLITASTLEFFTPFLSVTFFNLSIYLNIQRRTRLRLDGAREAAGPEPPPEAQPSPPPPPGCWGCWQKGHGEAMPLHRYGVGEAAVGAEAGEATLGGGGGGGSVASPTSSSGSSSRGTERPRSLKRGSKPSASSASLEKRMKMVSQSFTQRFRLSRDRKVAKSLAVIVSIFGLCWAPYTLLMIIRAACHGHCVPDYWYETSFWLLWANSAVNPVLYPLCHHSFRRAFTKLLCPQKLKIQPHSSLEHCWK
Histamine H1 receptor (Homo sapiens), sequence (P35367 whole entry): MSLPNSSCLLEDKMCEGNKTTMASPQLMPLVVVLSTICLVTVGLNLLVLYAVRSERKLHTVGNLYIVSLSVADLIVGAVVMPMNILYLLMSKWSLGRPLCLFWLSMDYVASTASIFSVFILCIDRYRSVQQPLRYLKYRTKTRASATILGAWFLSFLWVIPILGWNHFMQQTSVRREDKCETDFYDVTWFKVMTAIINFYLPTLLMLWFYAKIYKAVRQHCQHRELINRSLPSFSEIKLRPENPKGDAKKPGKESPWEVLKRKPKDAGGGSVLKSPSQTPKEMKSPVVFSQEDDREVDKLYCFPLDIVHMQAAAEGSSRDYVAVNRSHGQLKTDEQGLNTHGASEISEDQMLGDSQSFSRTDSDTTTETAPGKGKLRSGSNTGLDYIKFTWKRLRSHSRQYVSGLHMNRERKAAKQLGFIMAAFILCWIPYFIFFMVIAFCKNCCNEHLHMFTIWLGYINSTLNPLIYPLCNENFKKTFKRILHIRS
Sodium-dependent noradrenaline transporter (Homo sapiens), sequence (P23975 whole entry): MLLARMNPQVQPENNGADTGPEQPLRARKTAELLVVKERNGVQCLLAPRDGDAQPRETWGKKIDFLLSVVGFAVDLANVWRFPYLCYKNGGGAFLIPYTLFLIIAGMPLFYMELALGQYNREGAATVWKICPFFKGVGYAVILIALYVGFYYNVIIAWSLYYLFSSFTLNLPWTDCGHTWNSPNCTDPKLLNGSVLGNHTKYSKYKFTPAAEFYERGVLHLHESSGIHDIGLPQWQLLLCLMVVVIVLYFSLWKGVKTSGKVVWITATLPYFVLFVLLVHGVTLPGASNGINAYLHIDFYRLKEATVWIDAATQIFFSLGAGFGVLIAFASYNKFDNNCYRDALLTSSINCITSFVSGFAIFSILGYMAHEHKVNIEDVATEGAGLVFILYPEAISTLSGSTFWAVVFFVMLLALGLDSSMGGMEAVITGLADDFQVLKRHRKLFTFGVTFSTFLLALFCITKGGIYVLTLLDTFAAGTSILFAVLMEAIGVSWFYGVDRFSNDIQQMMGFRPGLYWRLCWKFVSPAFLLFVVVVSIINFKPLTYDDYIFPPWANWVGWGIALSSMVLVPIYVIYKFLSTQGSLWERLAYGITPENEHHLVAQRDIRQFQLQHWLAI
Histamine H4 receptor (Homo sapiens), sequence (Q9H3N8 whole entry): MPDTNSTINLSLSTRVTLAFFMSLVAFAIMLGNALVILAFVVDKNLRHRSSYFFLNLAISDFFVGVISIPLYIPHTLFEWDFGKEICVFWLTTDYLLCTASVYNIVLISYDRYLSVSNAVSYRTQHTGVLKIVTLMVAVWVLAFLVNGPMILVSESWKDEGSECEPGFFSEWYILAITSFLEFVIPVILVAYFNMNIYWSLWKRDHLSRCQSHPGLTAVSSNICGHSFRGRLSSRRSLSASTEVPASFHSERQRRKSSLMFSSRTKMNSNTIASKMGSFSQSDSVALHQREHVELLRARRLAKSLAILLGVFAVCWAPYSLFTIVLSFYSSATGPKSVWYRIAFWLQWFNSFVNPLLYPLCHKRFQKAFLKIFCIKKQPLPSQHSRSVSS
D(2) dopamine receptor (Homo sapiens), sequence (P14416 whole entry): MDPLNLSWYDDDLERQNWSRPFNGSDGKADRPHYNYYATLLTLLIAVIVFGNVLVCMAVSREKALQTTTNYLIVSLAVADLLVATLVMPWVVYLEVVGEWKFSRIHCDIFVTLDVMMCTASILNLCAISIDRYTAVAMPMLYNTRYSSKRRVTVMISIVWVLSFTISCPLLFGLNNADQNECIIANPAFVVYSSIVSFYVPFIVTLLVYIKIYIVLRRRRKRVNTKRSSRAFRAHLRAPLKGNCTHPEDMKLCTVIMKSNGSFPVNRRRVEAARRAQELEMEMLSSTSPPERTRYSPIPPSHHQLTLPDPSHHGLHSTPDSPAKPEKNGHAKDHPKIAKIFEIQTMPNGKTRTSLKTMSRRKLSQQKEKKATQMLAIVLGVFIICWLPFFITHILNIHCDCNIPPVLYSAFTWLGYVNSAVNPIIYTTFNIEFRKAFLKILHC
Adenosine receptor A2a (Homo sapiens), sequence (P29274 whole entry): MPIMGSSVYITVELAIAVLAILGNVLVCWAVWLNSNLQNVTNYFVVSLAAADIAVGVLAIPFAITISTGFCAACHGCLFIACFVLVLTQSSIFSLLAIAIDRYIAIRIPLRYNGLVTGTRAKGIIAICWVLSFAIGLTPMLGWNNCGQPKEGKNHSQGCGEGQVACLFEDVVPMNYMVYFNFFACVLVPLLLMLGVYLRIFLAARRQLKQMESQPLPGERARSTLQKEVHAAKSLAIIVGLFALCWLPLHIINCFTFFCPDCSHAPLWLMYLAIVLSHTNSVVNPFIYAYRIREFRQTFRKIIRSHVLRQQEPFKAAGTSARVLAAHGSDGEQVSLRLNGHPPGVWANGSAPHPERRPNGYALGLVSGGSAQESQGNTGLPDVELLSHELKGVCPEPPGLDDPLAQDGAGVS
Histamine H2 receptor (Homo sapiens), sequence (P25021 whole entry): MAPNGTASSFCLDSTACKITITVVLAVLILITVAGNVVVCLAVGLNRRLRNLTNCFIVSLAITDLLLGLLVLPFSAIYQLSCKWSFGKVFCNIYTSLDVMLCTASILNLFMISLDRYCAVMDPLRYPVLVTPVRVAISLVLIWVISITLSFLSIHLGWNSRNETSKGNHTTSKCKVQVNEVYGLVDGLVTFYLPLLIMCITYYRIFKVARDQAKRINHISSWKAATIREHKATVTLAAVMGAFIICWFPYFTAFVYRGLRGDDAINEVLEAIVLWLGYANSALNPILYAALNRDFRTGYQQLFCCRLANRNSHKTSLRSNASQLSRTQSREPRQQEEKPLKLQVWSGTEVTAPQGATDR

| Structure (SMILES) | microsomal CLint [4] | microsomal CLint [5] | Papp A→B [6] | fraction unbound [7] | solubility thermodynamic [8] | logD [9] | IC50 (Histamine H3 receptor [10]) | Ki (Histamine H3 receptor [14]) | Activity [18] | Activity (Homo sapiens [19]) | Activity [20] | Activity [21] | Activity [22] | Activity (Homo sapiens [23]) | Activity [24] | Activity [25] | Activity [26] | Activity [27] | further results |
| --- | --- | --- | --- | --- | --- | --- | --- | --- | --- | --- | --- | --- | --- | --- | --- | --- | --- | --- | --- |
| CS(=O)(=O)N1CCC2(CC1)CC(C(=O)N1CCN(C3CCC3)CC1)C2 | 16 µL/min/mg | 8.3 µL/min/mg | 19 ×10⁻⁶ cm/s | 0.67 | > 500 µM | 0.97 | 11 nM |  |  |  |  |  |  |  |  |  |  |  | CL (Rattus norvegicus [1]): 69.8 mL/min/kg; half-life [2]: 0.4 h; Vd [3]: 1.4 L/kg |
| CC(C)N1CCN(C(=O)C2CC3(CCN(C4CCOCC4)CC3)C2)CC1 | < 4 µL/min/mg | < 4 µL/min/mg | 3.6 ×10⁻⁶ cm/s |  | > 500 µM | -0.74 | 1.7 nM | 0.3 nM |  |  |  |  |  |  |  |  |  |  | CL (Rattus norvegicus [11]): 78 mL/min/kg; half-life [12]: 11.7 h; Vd [13]: 64 L/kg |
| O=C(C1CC2(CCN(C3CCOCC3)CC2)C1)N1CCN(C2CCC2)CC1 | < 4 µL/min/mg | < 4 µL/min/mg | 5.1 ×10⁻⁶ cm/s | 0.51 | > 500 µM |  | 1.9 nM |  | > 10% | > 10% | > 10% | > 10% | > 10% | > 10% | > 10% | > 10% | > 10% | > 10% | CL (Rattus norvegicus [15]): 81.2 mL/min/kg; half-life [16]: 14.2 h; Vd [17]: 74 L/kg |
| CC(C)N1CCN(C(=O)[C@H]2CC23CCN(C2CCOCC2)CC3)CC1 | 7 µL/min/mg | < 4 µL/min/mg | 13 ×10⁻⁶ cm/s |  | > 500 µM | -0.26 | 8.3 nM | 0.8 nM | > 10% | > 10% | > 10% | > 10% | > 10% | > 10% | > 10% | > 10% | > 10% | > 10% | dose excreted at 24 h [28]: 14%; bioavailability [29]: 99%; Tmax [30]: 6 h; Cmax [31]: 71 nM; concentration at 1 h [32]: 34 nM; Drug uptake (Brain): 540 nmol/kg; concentration at 1 h [33]: 180 nM; half-life [34]: 15 h; clearance [35]: 53 mL/min/kg; CL (Rattus norvegicus [36]): 16.4 mL/min/kg; half-life [37]: 25.3 h; Vd [38]: 34.6 L/kg; EC50 [39]: > 300000 nM; Activity (Salmonella typhimurium): Non-toxic; inhibition (Rattus norvegicus [40]): 62%; Activity [41]: > 10%; fraction unbound [42]: 0.87; Activity (Mus musculus): Active |
